pIC50: −log10 of the molar value. Converted amounts (≈) assume the structure as drawn.
What was measured:
[1] = target: T1, Dihydrofolate reductase (Bos taurus, UniProt P00376); assay: Inhibition of bovine DHFR after 2 mins by spectrophotometry
T1 sequence (P00376 whole entry): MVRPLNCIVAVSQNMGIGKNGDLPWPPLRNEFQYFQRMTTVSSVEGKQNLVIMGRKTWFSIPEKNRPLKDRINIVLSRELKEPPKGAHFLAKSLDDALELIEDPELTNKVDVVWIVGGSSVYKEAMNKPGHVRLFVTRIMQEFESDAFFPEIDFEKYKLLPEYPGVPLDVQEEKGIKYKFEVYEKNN

[2] = test system: SF-295; assay: Cytotoxicity against human SF295 cells at 10 uM after 48 hrs by coulter counter analysis; type: functional; conditions: SF-295, 48 h, read-out: GI
[3] = test system: CCRF-CEM; assay: Cytotoxicity against human CCRF-CEM cells at 10 uM after 48 hrs by coulter counter analysis; type: functional; conditions: read-out: GI
[4] = test system: UO-31; assay: Cytotoxicity against human UO31 cells at 10 uM after 48 hrs by coulter counter analysis; type: functional; conditions: UO-31, 48 h, read-out: GI
[5] = test system: Malme-3M; assay: Cytotoxicity against human MALME-3M cells at 10 uM after 48 hrs by coulter counter analysis; type: functional; conditions: read-out: GI
[6] = test system: NCI-H23; assay: Cytotoxicity against human NCI-H23 cells at 10 uM after 48 hrs by coulter counter analysis; type: functional; conditions: NCI-H23, 48 h, read-out: GI
[7] = test system: NCI-H522; assay: Cytotoxicity against human NCI-H522 cells at 10 uM after 48 hrs by coulter counter analysis; type: functional; conditions: NCI-H522, 48 h, read-out: GI
[8] = test system: SNB-19; assay: Cytotoxicity against human SNB19 cells at 10 uM after 48 hrs by coulter counter analysis; type: functional; conditions: SNB-19, 48 h, read-out: GI
[9] = test system: SK-MEL-5; assay: Cytotoxicity against human SK-MEL-5 cells at 10 uM after 48 hrs by coulter counter analysis; type: functional; conditions: SK-MEL-5, 48 h, read-out: GI
[10] = test system: SR; assay: Cytotoxicity against human SR cells at 10 uM after 48 hrs by coulter counter analysis; type: functional; conditions: read-out: GI
[11] = Cytotoxicity against human EKVX cells at 10 uM after 48 hrs by coulter counter analysis; type: functional; conditions: read-out: GI
[12] = test system: MOLT-4; assay: Cytotoxicity against human MOLT4 cells at 10 uM after 48 hrs by coulter counter analysis; type: functional; conditions: MOLT-4, 48 h, read-out: GI
[13] = test system: OVCAR-4; assay: Cytotoxicity against human OVCAR4 cells at 10 uM after 48 hrs by coulter counter analysis; type: functional; conditions: OVCAR-4, 48 h, read-out: GI
[14] = test system: Micrococcus luteus; assay: Antimicrobial activity against Micrococcus luteus at 200 ug after 24 hrs by agar disc diffusion method; type: functional; conditions: read-out: DIZ
[15] = test system: SNB-75; assay: Cytotoxicity against human SNB75 cells at 10 uM after 48 hrs by coulter counter analysis; type: functional; conditions: SNB-75, 48 h, read-out: GI
[16] = test system: SN12C; assay: Cytotoxicity against human SN12C cells at 10 uM after 48 hrs by coulter counter analysis; type: functional; conditions: read-out: GI
[17] = Cytotoxicity against human NCI-ADR-RES cells at 10 uM after 48 hrs by coulter counter analysis; type: functional; conditions: read-out: GI
[18] = test system: Pseudomonas aeruginosa; assay: Antimicrobial activity against Pseudomonas aeruginosa at 200 ug after 24 hrs by agar disc diffusion method; type: functional; conditions: read-out: DIZ
[19] = test system: RXF 393; assay: Cytotoxicity against human RXF393 cells at 10 uM after 48 hrs by coulter counter analysis; type: functional; conditions: RXF 393, 48 h, read-out: GI
[20] = test system: Staphylococcus aureus; assay: Antimicrobial activity against Staphylococcus aureus after 24 hrs by micro-dilution susceptibility method; type: functional
In short: (§1)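 Broth microdilution in Müller-Hinton broth against S. aureus IFO 3060, B. subtilis IFO 3007, E. coli IFO 3301 and P. aeruginosa IFO 3448. These are the same standard strains used in the disc-diffusion primary screen. Compounds were solubilized in DMSO. MIC recorded as the minimal inhibitory concentration.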

[21] = test system: Staphylococcus aureus; assay: Antimicrobial activity against Staphylococcus aureus at 200 ug after 24 hrs by agar disc diffusion method; type: functional; conditions: read-out: DIZ
[22] = test system: Escherichia coli; assay: Antimicrobial activity against Escherichia coli at 200 ug after 24 hrs by agar disc diffusion method; type: functional; conditions: read-out: DIZ
[23] = test system: Hs-578T; assay: Cytotoxicity against human Hs578T cells at 10 uM after 48 hrs by coulter counter analysis; type: functional; conditions: read-out: GI
[24] = test system: MCF7; assay: Cytotoxicity against human MCF7 cells at 10 uM after 48 hrs by coulter counter analysis; type: functional; conditions: MCF7, 48 h, read-out: GI
[25] = test system: PC-3; assay: Cytotoxicity against human PC3 cells at 10 uM after 48 hrs by coulter counter analysis; type: functional; conditions: PC-3, 48 h, read-out: GI
[26] = test system: IGROV-1; assay: Cytotoxicity against human IGROV1 cells at 10 uM after 48 hrs by coulter counter analysis; type: functional; conditions: IGROV-1, 48 h, read-out: GI
[27] = test system: NCI-H226; assay: Cytotoxicity against human NCI-H226 cells at 10 uM after 48 hrs by coulter counter analysis; type: functional; conditions: NCI-H226, 48 h, read-out: GI
[28] = test system: A549; assay: Cytotoxicity against human A549/ATCC cells at 10 uM after 48 hrs by coulter counter analysis; type: functional; conditions: A549, 48 h, read-out: GI
[29] = test system: A498; assay: Cytotoxicity against human A498 cells at 10 uM after 48 hrs by coulter counter analysis; type: functional; conditions: A498, 48 h, read-out: GI
[30] = test system: MDA-MB-435; assay: Cytotoxicity against human MDA-MB-435 cells at 10 uM after 48 hrs by coulter counter analysis; type: functional; conditions: MDA-MB-435, 48 h, read-out: GI
[31] = test system: Bacillus subtilis; assay: Antimicrobial activity against Bacillus subtilis at 200 ug after 24 hrs by agar disc diffusion method; type: functional; conditions: read-out: DIZ
[32] = test system: Bacillus subtilis; assay: Antimicrobial activity against Bacillus subtilis after 24 hrs by micro-dilution susceptibility method; type: functional; in short: as §1
[33] = test system: UACC-62; assay: Cytotoxicity against human UACC62 cells at 10 uM after 48 hrs by coulter counter analysis; type: functional; conditions: UACC-62, 48 h, read-out: GI
[34] = test system: MDA-MB-231; assay: Cytotoxicity against human MDA-MB-231 cells at 10 uM after 48 hrs by coulter counter analysis; type: functional; conditions: MDA-MB-231, 48 h, read-out: GI
[35] = test system: HL-60(TB); assay: Cytotoxicity against human HL-60(TB) cells at 10 uM after 48 hrs by coulter counter analysis; type: functional; conditions: HL-60, 48 h, read-out: GI
[36] = test system: T47D; assay: Cytotoxicity against human T47D cells at 10 uM after 48 hrs by coulter counter analysis; type: functional; conditions: read-out: GI
[37] = test system: LOX IMVI; assay: Cytotoxicity against human LOXIMVI cells at 10 uM after 48 hrs by coulter counter analysis; type: functional; conditions: read-out: GI
[38] = test system: CAKI-1; assay: Cytotoxicity against human Caki1 cells at 10 uM after 48 hrs by coulter counter analysis; type: functional; conditions: CAKI-1, 48 h, read-out: GI
[39] = test system: RPMI-8226; assay: Cytotoxicity against human RPMI8226 cells at 10 uM after 48 hrs by coulter counter analysis; type: functional; conditions: RPMI-8226, 48 h, read-out: GI
[40] = test system: Escherichia coli; assay: Antimicrobial activity against Escherichia coli after 24 hrs by micro-dilution susceptibility method

| Compound | pIC50 [1] | inhibition of growth at 10 µM [2] | inhibition of growth at 10 µM [3] | inhibition of growth at 10 µM [4] | inhibition of growth at 10 µM [5] | inhibition of growth at 10 µM [6] | inhibition of growth at 10 µM [7] | inhibition of growth at 10 µM [8] | inhibition of growth at 10 µM [9] | inhibition of growth at 10 µM [10] | inhibition of growth at 10 µM [11] | inhibition of growth at 10 µM [12] | inhibition of growth at 10 µM [13] | zone of inhibition at 200 µg/disc [14] | zone of inhibition at 200 µg/disc [18] | MIC [20] | zone of inhibition at 200 µg/disc [21] | zone of inhibition at 200 µg/disc [22] | zone of inhibition at 200 µg/disc [31] | MIC [32] | other results |
| --- | --- | --- | --- | --- | --- | --- | --- | --- | --- | --- | --- | --- | --- | --- | --- | --- | --- | --- | --- | --- | --- |
| Cc1ccc2nc(Sc3ncccc3C(=O)O)n(-c3ccccc3)c(=O)c2c1 | 5.10 | < 10% | < 10% | 12.1% | < 10% | < 10% | < 10% | < 10% | < 10% | < 10% | < 10% | < 10% | < 10% | 14 mm | 12 mm | 4 µg/mL (≈ 10.3 µM) | 20 mm | 16 mm | 22 mm | 4 µg/mL (≈ 10.3 µM) | inhibition of growth at 10 µM [15]: < 10%; inhibition of growth at 10 µM [16]: < 10%; inhibition of growth at 10 µM [17]: < 10%; inhibition of growth at 10 µM [19]: < 10%; inhibition of growth at 10 µM [23]: < 10%; inhibition of growth at 10 µM [24]: < 10%; inhibition of growth at 10 µM [25]: 11.7%; inhibition of growth at 10 µM [26]: < 10%; inhibition of growth at 10 µM [27]: < 10%; inhibition of growth at 10 µM [28]: < 10%; inhibition of growth at 10 µM [29]: < 10%; inhibition of growth at 10 µM [30]: < 10%; inhibition of growth at 10 µM [33]: < 10%; inhibition of growth at 10 µM [34]: < 10%; inhibition of growth at 10 µM [35]: < 10%; inhibition of growth at 10 µM [36]: < 10%; inhibition of growth at 10 µM [37]: < 10%; inhibition of growth at 10 µM [38]: 13.1%; inhibition of growth at 10 µM [39]: 10.4% |
| CCOC(=O)c1nc(N)sc1Sc1nc2ccc(Cl)cc2c(=O)n1Cc1ccccc1 | 6.00 | – | – | – | – | – | – | – | – | – | – | – | – | 14 mm | 8 mm | 4 µg/mL (≈ 8.46 µM) | 20 mm | 20 mm | 22 mm | 2 µg/mL (≈ 4.23 µM) | MIC [40]: 4 µg/mL (≈ 8.46 µM) |
| Nc1ncc(Sc2nc3ccc(Cl)cc3c(=O)n2-c2ccccc2)s1 | 5.40 | < 10% | < 10% | < 10% | < 10% | 10.9% | 14% | < 10% | < 10% | 29.1% | 12.9% | < 10% | < 10% | 14 mm | 8 mm | 8 µg/mL (≈ 20.7 µM) | 18 mm | 8 mm | 22 mm | 4 µg/mL (≈ 10.3 µM) | inhibition of growth at 10 µM [15]: < 10%; inhibition of growth at 10 µM [16]: < 10%; inhibition of growth at 10 µM [17]: < 10%; inhibition of growth at 10 µM [19]: < 10%; inhibition of growth at 10 µM [23]: < 10%; inhibition of growth at 10 µM [24]: 19%; inhibition of growth at 10 µM [25]: 10.2%; inhibition of growth at 10 µM [26]: < 10%; inhibition of growth at 10 µM [27]: 25.7%; inhibition of growth at 10 µM [28]: < 10%; inhibition of growth at 10 µM [29]: < 10%; inhibition of growth at 10 µM [30]: < 10%; inhibition of growth at 10 µM [33]: < 10%; inhibition of growth at 10 µM [34]: 21.5%; inhibition of growth at 10 µM [35]: < 10%; inhibition of growth at 10 µM [36]: 19.1%; inhibition of growth at 10 µM [37]: 11.2%; inhibition of growth at 10 µM [38]: 24.1%; inhibition of growth at 10 µM [39]: < 10% |
